Laboratory results from ChEMBL document CHEMBL2086252, “Syntheses and evaluation of anticonvulsant activity of novel branched alkyl carbamates” (J Med Chem, 2012).
Activity calls are given as the source filed them. The rule behind the calls is not given here.

Columns and labels:
Mus musculus [1] = experiment: Protective index, ratio of TD50 for ip dosed albino CF1 mouse by rotarod test to ED50 for ip dosed albino CF1 mouse by 6 Hz psychomotor seizure test; assay type: functional
Outline: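 Protective index calculated as TD50/ED50, with TD50 and ED50 taken from the same species and dosing route.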

Mus musculus [2] = experiment: Anticonvulsant activity in albino CF1 mouse assessed as protection against subcutaneous metrazol-induced seizures at 30 mg/kg, ip after 0.5 hrs; assay type: functional, organism-based; set-up: dose 30 mg/kg
Outline: (§1)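 Mice dosed ip at 30, 100 or 300 mg/kg, then tested 0.5 h and 4 h after administration in the MES or scMet test. Protection was recorded as animals protected over animals tested. Neurotoxicity was recorded as motor impairment or sedation, as animals affected over animals tested.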

Mus musculus [3] = experiment: Anticonvulsant activity in albino CF1 mouse assessed as protection against subcutaneous metrazol-induced seizures at 100 mg/kg, ip after 0.5 hrs; assay type: functional, organism-based; set-up: dose 100 mg/kg; outline: as §1
Mus musculus [4] = experiment: Anticonvulsant activity in albino CF1 mouse assessed as protection against subcutaneous metrazol-induced seizures at 30 mg/kg, ip after 4 hrs; assay type: functional, organism-based; set-up: dose 30 mg/kg; outline: as §1
Mus musculus [5] = experiment: Anticonvulsant activity in albino CF1 mouse assessed as protection against subcutaneous metrazol-induced seizures at 100 mg/kg, ip after 4 hrs; assay type: functional, organism-based; set-up: dose 100 mg/kg; outline: as §1
Mus musculus [6] = experiment: Anticonvulsant activity in albino CF1 mouse assessed as protection against subcutaneous metrazol-induced seizures at 300 mg/kg, ip after 4 hrs; assay type: functional, organism-based; set-up: dose 300 mg/kg; outline: as §1
Mus musculus [7] = experiment: Anticonvulsant activity in albino CF1 mouse assessed as protection against maximal electroshock-induced seizures at 30 mg/kg, ip after 0.5 hrs; assay type: functional, organism-based; set-up: dose 30 mg/kg; outline: as §1
Mus musculus [8] = experiment: Anticonvulsant activity in albino CF1 mouse assessed as protection against maximal electroshock-induced seizures at 100 mg/kg, ip after 0.5 hrs; assay type: functional, organism-based; set-up: dose 100 mg/kg; outline: as §1
Mus musculus [9] = experiment: Anticonvulsant activity in albino CF1 mouse assessed as protection against maximal electroshock-induced seizures at 30 mg/kg, ip after 4 hrs; assay type: functional, organism-based; set-up: dose 30 mg/kg; outline: as §1
Mus musculus [10] = experiment: Anticonvulsant activity in albino CF1 mouse assessed as protection against maximal electroshock-induced seizures at 100 mg/kg, ip after 4 hrs; assay type: functional, organism-based; set-up: dose 100 mg/kg; outline: as §1
Mus musculus [11] = experiment: Anticonvulsant activity in albino CF1 mouse assessed as protection against maximal electroshock-induced seizures at 300 mg/kg, ip after 4 hrs; assay type: functional, organism-based; set-up: dose 300 mg/kg; outline: as §1
Mus musculus [12] = experiment: Neurotoxicity in albino CF1 mouse assessed as minimal motor impairment at 30 mg/kg, ip after 0.5 hrs by rotarod test; assay type: toxicity, organism-based; set-up: dose 30 mg/kg, route intraperitoneal; details: in vivo; outline: as §1
Mus musculus [13] = experiment: Neurotoxicity in albino CF1 mouse assessed as minimal motor impairment at 100 mg/kg, ip after 0.5 hrs by rotarod test; assay type: toxicity, organism-based; set-up: dose 100 mg/kg, route intraperitoneal; details: in vivo; outline: as §1
Mus musculus [14] = experiment: Neurotoxicity in albino CF1 mouse assessed as minimal motor impairment at 30 mg/kg, ip after 4 hrs by rotarod test; assay type: toxicity, organism-based; set-up: dose 30 mg/kg, route intraperitoneal; details: in vivo; outline: as §1
Mus musculus [15] = experiment: Neurotoxicity in albino CF1 mouse assessed as minimal motor impairment at 100 mg/kg, ip after 4 hrs by rotarod test; assay type: toxicity, organism-based; set-up: dose 100 mg/kg, route intraperitoneal; details: in vivo; outline: as §1
Mus musculus [16] = experiment: Neurotoxicity in albino CF1 mouse assessed as minimal motor impairment at 300 mg/kg, ip after 4 hrs by rotarod test; assay type: toxicity, organism-based; set-up: dose 300 mg/kg, route intraperitoneal; details: in vivo; outline: as §1
Rattus norvegicus [17] = experiment: Anticonvulsant activity in Sprague-Dawley albino rat assessed as protection against maximal electroshock-induced seizures at 30 mg/kg, po after 15 mins; assay type: functional, organism-based; set-up: dose 30 mg/kg
Outline: (§2)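 Rats dosed orally. Anti-MES protection was scored as animals protected over animals tested at each time after dosing. Neurotoxicity was scored as motor impairment or sedation, as animals affected over animals tested.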

Rattus norvegicus [18] = experiment: Anticonvulsant activity in Sprague-Dawley albino rat assessed as protection against maximal electroshock-induced seizures at 30 mg/kg, po after 30 mins; assay type: functional, organism-based; set-up: dose 30 mg/kg; outline: as §2
Rattus norvegicus [19] = experiment: Anticonvulsant activity in Sprague-Dawley albino rat assessed as protection against maximal electroshock-induced seizures at 30 mg/kg, po after 1 hr; assay type: functional, organism-based; set-up: dose 30 mg/kg; outline: as §2
Rattus norvegicus [20] = experiment: Anticonvulsant activity in Sprague-Dawley albino rat assessed as protection against maximal electroshock-induced seizures at 30 mg/kg, po after 2 hrs; assay type: functional, organism-based; set-up: dose 30 mg/kg; outline: as §2
Rattus norvegicus [21] = experiment: Anticonvulsant activity in Sprague-Dawley albino rat assessed as protection against maximal electroshock-induced seizures at 30 mg/kg, po after 4 hrs; assay type: functional, organism-based; set-up: dose 30 mg/kg; outline: as §2
Rattus norvegicus [22] = experiment: Neurotoxicity in Sprague-Dawley albino rat assessed as minimal motor impairment at 30 mg/kg, po by rotarod test; assay type: toxicity, organism-based; set-up: dose 30 mg/kg, route oral; details: in vivo; outline: as §2
Mus musculus [23] = experiment: Anticonvulsant activity in ip dosed albino CF-1 mouse assessed as protection against 6 Hz psychomotor seizure; assay type: functional; details: albino CF-1, ip
Outline: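 Quantitative testing: rats dosed orally or ip in MES and scMet tests, and mice dosed ip, including the 6 Hz (32 mA) psychomotor seizure test. ED50 and TD50 were reported in mg/kg with ranges in parentheses. Protective index was calculated as TD50/ED50.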

Rattus norvegicus [24] = experiment: Anticonvulsant activity in Sprague-Dawley albino rat assessed as protection against pilocarpine-induced status epilepticus at 65 mg/kg, ip; assay type: functional, organism-based; set-up: dose 65 mg/kg
Outline: (§3)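 Pilocarpine status epilepticus model in rats. Number and severity of convulsive seizures were observed behaviourally.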

Rattus norvegicus [25] = experiment: Neurotoxicity in pilocarpine-induced status epilepticus Sprague-Dawley albino rat model assessed as minimal motor impairment at 100 mg/kg, ip after 0.25 hr by rotarod test; assay type: toxicity, organism-based; set-up: dose 100 mg/kg, route intraperitoneal; details: in vivo
Rattus norvegicus [26] = experiment: Neurotoxicity in pilocarpine-induced status epilepticus Sprague-Dawley albino rat model assessed as minimal motor impairment at 300 mg/kg, ip after 0.25 hr by rotarod test; assay type: toxicity, organism-based; set-up: dose 300 mg/kg, route intraperitoneal; details: in vivo
Outline: (§4)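 Rat pilocarpine status epilepticus model: test carbamate given at 0 or 30 min after the first observed Racine stage 3 motor seizure, which marks SE onset. Neurotoxicity was scored within the same model.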

Rattus norvegicus [27] = experiment: Neurotoxicity in pilocarpine-induced status epilepticus Sprague-Dawley albino rat model assessed as minimal motor impairment at 30 mg/kg, ip after 0.25 hr by rotarod test; assay type: toxicity, organism-based; set-up: dose 30 mg/kg, route intraperitoneal; details: in vivo; outline: as §4
Rattus norvegicus [28] = experiment: Neurotoxicity in pilocarpine-induced status epilepticus Sprague-Dawley albino rat model assessed as minimal motor impairment at 100 mg/kg, ip after 0.5 hrs by rotarod test; assay type: toxicity, organism-based; set-up: dose 100 mg/kg, route intraperitoneal; details: in vivo
Rattus norvegicus [29] = experiment: Neurotoxicity in pilocarpine-induced status epilepticus Sprague-Dawley albino rat model assessed as minimal motor impairment at 300 mg/kg, ip after 0.5 hrs by rotarod test; assay type: toxicity, organism-based; set-up: dose 300 mg/kg, route intraperitoneal; details: in vivo; outline: as §4
Rattus norvegicus [30] = experiment: Neurotoxicity in pilocarpine-induced status epilepticus Sprague-Dawley albino rat model assessed as minimal motor impairment at 30 mg/kg, ip after 0.5 hrs by rotarod test; assay type: toxicity, organism-based; set-up: dose 30 mg/kg, route intraperitoneal; details: in vivo; outline: as §4
Rattus norvegicus [31] = experiment: Neurotoxicity in pilocarpine-induced status epilepticus Sprague-Dawley albino rat model assessed as minimal motor impairment at 100 mg/kg, ip after 1 hr by rotarod test; assay type: toxicity, organism-based; set-up: dose 100 mg/kg, route intraperitoneal; details: in vivo
Rattus norvegicus [32] = experiment: Neurotoxicity in pilocarpine-induced status epilepticus Sprague-Dawley albino rat model assessed as minimal motor impairment at 30 mg/kg, ip after 1 hr by rotarod test; assay type: toxicity, organism-based; set-up: dose 30 mg/kg, route intraperitoneal; details: in vivo; outline: as §4
Rattus norvegicus [33] = experiment: Neurotoxicity in pilocarpine-induced status epilepticus Sprague-Dawley albino rat model assessed as minimal motor impairment at 100 mg/kg, ip after 2 hrs by rotarod test; assay type: toxicity, organism-based; set-up: dose 100 mg/kg, route intraperitoneal; details: in vivo
Rattus norvegicus [34] = experiment: Neurotoxicity in pilocarpine-induced status epilepticus Sprague-Dawley albino rat model assessed as minimal motor impairment at 30 mg/kg, ip after 2 hrs by rotarod test; assay type: toxicity, organism-based; set-up: dose 30 mg/kg, route intraperitoneal; details: in vivo; outline: as §4
Rattus norvegicus [35] = experiment: Neurotoxicity in pilocarpine-induced status epilepticus Sprague-Dawley albino rat model assessed as minimal motor impairment at 100 mg/kg, ip after 4 hrs by rotarod test; assay type: toxicity, organism-based; set-up: dose 100 mg/kg, route intraperitoneal; details: in vivo
Rattus norvegicus [36] = experiment: Neurotoxicity in pilocarpine-induced status epilepticus Sprague-Dawley albino rat model assessed as minimal motor impairment at 30 mg/kg, ip after 4 hrs by rotarod test; assay type: toxicity, organism-based; set-up: dose 30 mg/kg, route intraperitoneal; details: in vivo; outline: as §4
Rattus norvegicus [37] = experiment: Anticonvulsant activity in ip dosed Sprague-Dawley albino rat assessed as protection against pilocarpine-induced status epilepticus after 0.5 hrs; assay type: functional; outline: as §3
Rattus norvegicus [38] = experiment: Neurotoxicity in pilocarpine-induced status epilepticus Sprague-Dawley albino rat model assessed as minimal motor impairment at 50 mg/kg, ip after 0.5 hrs by rotarod test; assay type: toxicity, organism-based; set-up: dose 50 mg/kg, route intraperitoneal; details: in vivo; outline: as §4
Rattus norvegicus [39] = experiment: Neurotoxicity in pilocarpine-induced status epilepticus Sprague-Dawley albino rat model assessed as minimal motor impairment at 160 mg/kg, ip after 0.5 hrs by rotarod test; assay type: toxicity, organism-based; set-up: dose 160 mg/kg, route intraperitoneal; details: in vivo

With `CC(C)C(COC(N)=O)C(C)C` the “Ratio TD50/ED50” value (Mus musculus [1]) was 3.4, the Activity (Mus musculus [2]) was “inactive” and the Activity (Mus musculus [3]) was “inactive”. The Activity (Mus musculus [4]) was “inactive”, the Activity (Mus musculus [5]) was “inactive” and the Activity (Mus musculus [6]) was “inactive”. The Activity (Mus musculus [7]) was “inactive”, the Activity (Mus musculus [8]) was “inactive” and the Activity (Mus musculus [9]) was “inactive”. For the same molecule, the Activity (Mus musculus [10]) was “inactive”, the Activity (Mus musculus [11]) was “inactive” and the Activity (Mus musculus [12]) was “Non-toxic”. The Activity (Mus musculus [13]) was “Non-toxic”, the Activity (Mus musculus [14]) was “Non-toxic” and the Activity (Mus musculus [15]) was “Non-toxic”. For the same molecule, the Activity (Mus musculus [16]) was “Non-toxic”, the Activity (Rattus norvegicus [17]) was “inactive” and the Activity (Rattus norvegicus [18]) was “inactive”. For the same molecule, the Activity (Rattus norvegicus [19]) was “inactive”, the Activity (Rattus norvegicus [20]) was “inactive” and the Activity (Rattus norvegicus [21]) was “inactive”. For the same molecule, the Activity (Rattus norvegicus [22]) was “Non-toxic”, the ED50 (Mus musculus [23]) was 41 mg/kg and the Activity (Rattus norvegicus [24]) was “Active”. For the same molecule, the Activity (Rattus norvegicus [25]) was “Toxic”, the Activity (Rattus norvegicus [26]) was “Toxic” and the Activity (Rattus norvegicus [27]) was “Non-toxic”. The Activity (Rattus norvegicus [28]) was “Toxic”, the Activity (Rattus norvegicus [29]) was “Toxic” and the Activity (Rattus norvegicus [30]) was “Non-toxic”. The Activity (Rattus norvegicus [31]) was “Non-toxic”, the Activity (Rattus norvegicus [32]) was “Non-toxic” and the Activity (Rattus norvegicus [33]) was “Non-toxic”. The Activity (Rattus norvegicus [34]) was “Non-toxic”, the Activity (Rattus norvegicus [35]) was “Non-toxic” and the Activity (Rattus norvegicus [36]) was “Non-toxic”. For the same molecule, the ED50 (Rattus norvegicus [37]) was 94 mg/kg, the ED97 (Rattus norvegicus [37]) was 184 mg/kg and the Activity (Rattus norvegicus [38]) was “Non-toxic”. The Activity (Rattus norvegicus [39]) was “Toxic”.
